From paper PMC5653211 (Journal of medicinal chemistry, 2017)

Experiments:
[1] = biological target: T1, α7 nAChR (Homo sapiens, UniProt P36544); assay: PAM-potentiated α7 responses, co-application with 10 µM 1; type: cell-based; conditions: for Potentiation by 1: co-applied with 10 µM 1
Procedure, shortened: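 Human α7 nAChR in Xenopus laevis oocytes, two-electrode voltage clamp. Test compound at 10, 30 or 100 µM co-applied with 10 µM positive allosteric modulator. Net charge normalized to 60 µM ACh controls in the same cells; at least four cells (± S.E.M.). Desensitization: 60 µM ACh responses recorded before and after test compound application, 210 s traces, averaged over 8 cells and normalized to pre-application ACh controls.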

[2] = biological target: T1, α7 nAChR; type: cell-based; conditions: for Response when applied alone, of the control ACh response: concentrations of Figure 4, 60 µM ACh control; for α7 activation / partial agonism: compound applied alone
Procedure, shortened: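 Two-electrode voltage clamp on Xenopus laevis oocytes expressing human α7 nAChR. Test compound applied alone at 10, 30, 100, 300 µM and 1 mM; one comparator was tested only up to 300 µM. Response taken as net charge normalized to 60 µM ACh applied alone.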

[3] = biological target: T1, α7 nAChR; assay: Inhibition of α7 ACh-evoked responses, co-application with 60 µM ACh; type: cell-based; conditions: range 0.3–100 µM; co-applied with 60 µM ACh
Procedure, shortened: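 Xenopus laevis oocytes expressing human α7 nAChR, two-electrode voltage clamp. Test compound co-applied with 60 µM ACh at 0.3, 1, 3, 10, 30, 100 […] µM. Net charge normalized to responses to 60 µM ACh applied alone. Each point is the mean of at least four cells (± S.E.M.); IC50 values come from the inhibition concentration-response curve.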

[4] = biological target: muscle type human nAChR (Homo sapiens, UniProt P02708+Q07001); assay: Activation and ACh competition at muscle type nAChR, oocyte voltage clamp; type: cell-based
[5] = biological target: ganglionic α3β4 human nAChR (Homo sapiens, UniProt P30926+P32297); assay: Activation and ACh competition at ganglionic α3β4 nAChR, oocyte voltage clamp; type: cell-based
[6] = biological target: human heteromeric nicotinic receptor α4β2 (Homo sapiens, UniProt P17787+P43681); type: cell-based
[7] = Hydrolytic stability in water and Ringer's buffer by 1H-NMR; type: physicochemical; conditions: water, room temperature (~ 25 °C), 3 h, 19 h and up to 60 days

| SMILES | Potentiated responses relative to the corresponding ones for 7 ([1]; at 10, 30, and 100 µM + 10 µM 1) | Potentiation by 1 [1] | Response when applied alone, of the control ACh response [2] | Inhibition of α7 ACh responses [3] | α7 activation / partial agonism [2] | Activation ([4]; 30 µM compound) | Antagonism ([4]; co-application with 30 µM ACh) | PAM response enhancement compared to the parent compound 4 [1] | Reversibility of desensitization ([1]; 100 µM 7 for 30s, then 10 µM PNU120596, subsequent 60 µM ACh response) | Potentiated response relative to the response to compound applied alone ([1]; coapplication with 10 µM 1) | Response compared to the control ACh response ([1]; coapplication with 10 µM 1, over 10-100 µM compound) | Activation ([5]; 30 µM compound) | Antagonism ([5]; co-application with 100 µM ACh) | Agonism [6] | Hydrolytic stability, 1H-NMR spectra vs time zero [7] |
| --- | --- | --- | --- | --- | --- | --- | --- | --- | --- | --- | --- | --- | --- | --- | --- |
| CC[N+]1(CC)CCN(c2ccccc2)CC1 [compound 4, N,N-diethyl-N’-phenylpiperazine, reference compound] | half or less | modest potentiation | less than 10% | – | – | – | – | – | – | – | – | – | – | – | – |
| CCN1CCN(c2ccccc2)CC1 [compound 5, N-phenyl N’-ethyl piperazine] | – | failed to show significant potentiated responses | less than 10% | lacked the ability to inhibit | no activation | – | – | – | – | – | – | – | – | – | – |
| CC[S+]1CCN(c2ccccc2)CC1.O=S(=O)([O-])C(F)(F)F [compound 7, 1-ethyl-4-phenylthiomorpholin-1-ium trifluoromethane sulfonate] | – | – | less than 10% | – | virtually no activation | failed to produce measureable activation | weak antagonism | 4 fold | readily reversible | 2–3 orders of magnitude | 3 to 25 fold | failed to produce measureable activation | weak antagonism | failed to show agonism | no differences in the spectra |
